Data on 13 molecules can be found in ChEMBL document CHEMBL2321702, “Synthesis and antimalarial efficacy of two-carbon-linked, artemisinin-derived trioxane dimers in combination with known antimalarial drugs” (J Med Chem, 2013).

For data set [1], the system named is Plasmodium berghei. Kind of data set: Antimalarial activity against Plasmodium berghei ANKA infected in C57BL/6J mouse assessed as suppression of blood parasitemia level at 6 mg/kg, po measured on day 3 relative to vehicle-treated control in presence of mef-HCl. Format: functional. In outline:
(§1)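 Male C57BL/6J mice (5 weeks old, about 20 g; four per group) were infected with P. berghei ANKA (2×10^7 parasitized erythrocytes). After 24 h, each received a single 200 μL oral gavage of trioxane 6 mg/kg plus mefloquine hydrochloride 18 mg/kg in 7:3 Tween:EtOH diluted with water. Blood parasitemia was read on day 3, and survival was followed to day 60 against untreated mice.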

The test system of data set [2] is Plasmodium berghei. The experiment in a line: Antimalarial activity against Plasmodium berghei ANKA infected in C57BL/6J mouse assessed as average survival time at 6 mg/kg, po in presence of Mef-HCl (reference value: 7.3 days). Format: functional. In short, it runs like this:
as §1

In data set [3] the test system is Plasmodium berghei. The experiment in a line: Antimalarial activity against Plasmodium berghei ANKA infected in C57BL/6J mouse assessed as suppression of blood parasitemia level at 6 mg/kg, po measured on day 3 relative to vehicle-treated control in presence of lumefantrine. Format: functional. In short, it runs like this:
(§2)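 P. berghei ANKA infection (2×10^7 parasitized erythrocytes) in male C57BL/6J mice, four per group. A single oral dose was given 24 h post-infection: trioxane 6 mg/kg plus lumefantrine 18 mg/kg. Day-3 blood parasitemia was compared with vehicle mice, and survival was tracked up to 60 days.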

The subject of data set [4] is Plasmodium berghei. The experiment in a line: Antimalarial activity against Plasmodium berghei ANKA infected in C57BL/6J mouse assessed as average survival time at 6 mg/kg, po in presence of lumefantrine (reference value: 8.8 days). Format: functional. In outline:
as §2

Data set [5] relates to Plasmodium berghei. The experiment in a line: Antimalarial activity against Plasmodium berghei ANKA infected in C57BL/6J mouse assessed as suppression of blood parasitemia level at 6 mg/kg, po measured on day 3 relative to vehicle-treated control in presence of mefloquine. Format: functional. In outline: as §1
For data set [6], the system named is Plasmodium berghei. The experiment in a line: Antimalarial activity against Plasmodium berghei ANKA infected in C57BL/6J mouse assessed as average survival time at 150 mg/kg, po (reference value: 8.8 days). Format: functional. In outline: (§3)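 Single-dose oral monotherapy without adjuvant, at 120 or 150 mg/kg, given by gavage 24 h after infecting male C57BL/6J mice (four per group) with 2×10^7 P. berghei ANKA-parasitized erythrocytes. Blood parasitemia was measured on day 3 relative to vehicle controls. Survival was recorded over a 60-day study.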

In data set [7] the test system is Plasmodium berghei. Kind of data set: Antimalarial activity against Plasmodium berghei ANKA infected in C57BL/6J mouse assessed as suppression of blood parasitemia level at 150 mg/kg, po measured on day 3 relative to vehicle-treated control. Format: functional. In outline:
as §3

In data set [8] the test system is Plasmodium berghei. The experiment in a line: Antimalarial activity against Plasmodium berghei ANKA infected in C57BL/6J mouse assessed as average survival time at 120 mg/kg, po (reference value: 7.3 days). Format: functional. In short, it runs like this:
as §3

Data set [9] relates to Plasmodium berghei. Kind of data set: Antimalarial activity against Plasmodium berghei ANKA infected in C57BL/6J mouse assessed as average survival time at 6 mg/kg, po in presence of mefloquine (reference value: 8.8 days). Format: functional. In short, it runs like this: as §1
Data set [10] has as its system Plasmodium berghei. The experiment in a line: Antimalarial activity against Plasmodium berghei ANKA infected in C57BL/6J mouse assessed as suppression of blood parasitemia level at 120 mg/kg, po measured on day 3 relative to vehicle-treated control. Format: functional. In short, it runs like this: as §3
The test system of data set [11] is Mus musculus. The experiment in a line: Toxicity in po dosed C57BL/6J mouse infected with Plasmodium berghei ANKA assessed as average body weight gain measured on day 3 (reference value: 7.7 g). Format: organism-based. The conditions noted are these: in vivo.

Regarding `C[C@H]1[C@@H](/C(C[C@H]2O[C@@H]3O[C@@]4(C)CC[C@H]5[C@H](C)CC[C@@H]([C@H]2C)[C@@]35OO4)=N\OC(=O)N(C)C)O[C@@H]2O[C@@]3(C)CC[C@H]4[C@H](C)CC[C@@H]1[C@@]24OO3`, in [1], the Activity was >99.9%.
On the same count and under the same terms, as for `C[C@H]1[C@@H](C(=O)C[C@H]2O[C@@H]3O[C@@]4(C)CC[C@H]5[C@H](C)CC[C@@H]([C@H]2C)[C@@]35OO4)O[C@@H]2O[C@@]3(C)CC[C@H]4[C@H](C)CC[C@@H]1[C@@]24OO3`, the figure is >99.9%.
As to `C=CCO/N=C(/C[C@H]1O[C@@H]2O[C@@]3(C)CC[C@H]4[C@H](C)CC[C@@H]([C@H]1C)[C@@]24OO3)[C@H]1O[C@@H]2O[C@@]3(C)CC[C@H]4[C@H](C)CC[C@@H]([C@H]1C)[C@@]24OO3`, the MST in [2] is 40.3 days; in data set [4], 41.3 days; in data set [6] it was 46.8 days; in data set [8], 40.3 days; in data set [9], 49 days. Besides, the Activity in [1] is >99.9%; in data set [3] it was >99.9%; in data set [5], >99.9%; in data set [7], >99%; in data set [10], >99.9%.
For the molecule `C#CCO/N=C(/C[C@H]1O[C@@H]2O[C@@]3(C)CC[C@H]4[C@H](C)CC[C@@H]([C@H]1C)[C@@]24OO3)[C@H]1O[C@@H]2O[C@@]3(C)CC[C@H]4[C@H](C)CC[C@@H]([C@H]1C)[C@@]24OO3`, the MST worked out at 60 days in [2], 60 days in [4] and 46.8 days in data set [6]. For the same molecule, the Activity in data set [1] is on record as >99.9%; in data set [11] it was 12 g; in data set [3] it was >99.9%; in data set [5], >99.9%; in data set [7], >99.9%.
For the molecule `CO/N=C(\C[C@H]1O[C@@H]2O[C@@]3(C)CC[C@H]4[C@H](C)CC[C@@H]([C@H]1C)[C@@]24OO3)[C@H]1O[C@@H]2O[C@@]3(C)CC[C@H]4[C@H](C)CC[C@@H]([C@H]1C)[C@@]24OO3`, in [5], the Activity was >99.9%. The MST in data set [9] was found to be 37 days.
With `COP(=O)(OC)O/N=C(/C[C@H]1O[C@@H]2O[C@@]3(C)CC[C@H]4[C@H](C)CC[C@@H]([C@H]1C)[C@@]24OO3)[C@H]1O[C@@H]2O[C@@]3(C)CC[C@H]4[C@H](C)CC[C@@H]([C@H]1C)[C@@]24OO3`, the MST in [2] was 56 days. Besides, the Activity in data set [1] is listed as >99.9%.
As to `C[C@H]1[C@@H](/C(C[C@H]2O[C@@H]3O[C@@]4(C)CC[C@H]5[C@H](C)CC[C@@H]([C@H]2C)[C@@]35OO4)=N\OCC2CC2)O[C@@H]2O[C@@]3(C)CC[C@H]4[C@H](C)CC[C@@H]1[C@@]24OO3`, the Activity in data set [5] is >99.9%. The MST in data set [9] amounted to 41 days.
On to `C[C@H]1[C@@H](/C(C[C@H]2O[C@@H]3O[C@@]4(C)CC[C@H]5[C@H](C)CC[C@@H]([C@H]2C)[C@@]35OO4)=N\OC(C)(C)C)O[C@@H]2O[C@@]3(C)CC[C@H]4[C@H](C)CC[C@@H]1[C@@]24OO3`, for which, in data set [5], the Activity is >99.9%.
Regarding `C[C@H]1[C@@H](/C(C[C@H]2O[C@@H]3O[C@@]4(C)CC[C@H]5[C@H](C)CC[C@@H]([C@H]2C)[C@@]35OO4)=N\O)O[C@@H]2O[C@@]3(C)CC[C@H]4[C@H](C)CC[C@@H]1[C@@]24OO3`, the MST in data set [2] amounted to 52.5 days. In data set [1], the Activity was >99.9%.
Consider `CO/N=C(/C[C@H]1O[C@@H]2O[C@@]3(C)CC[C@H]4[C@H](C)CC[C@@H]([C@H]1C)[C@@]24OO3)[C@H]1O[C@@H]2O[C@@]3(C)CC[C@H]4[C@H](C)CC[C@@H]([C@H]1C)[C@@]24OO3`, for which the MST in data set [2] amounted to 60 days; in [4] it was 26.3 days; in data set [6] it was 8.3 days; in data set [9], 49 days. The Activity was >99.9% in data set [1]; 10.7 g in data set [11]; >99.9% in data set [3]; >99.9% in data set [5]; 98% in data set [7].
Take `CC(=O)O/N=C(/C[C@H]1O[C@@H]2O[C@@]3(C)CC[C@H]4[C@H](C)CC[C@@H]([C@H]1C)[C@@]24OO3)[C@H]1O[C@@H]2O[C@@]3(C)CC[C@H]4[C@H](C)CC[C@@H]([C@H]1C)[C@@]24OO3`: the Activity in data set [1] was >99.9%.
On to `CO[C@H]1O[C@@H]2O[C@@]3(C)CC[C@H]4[C@H](C)CC[C@@H]([C@H]1C)[C@@]24OO3` [ARTEMETHER], for which the values for the MST in [2] and in [4] were 40 days and 19 days, respectively. Also, the Activity in data set [1], in data set [3] and in data set [5] was >99.9% in each case.
With `CCOP(=O)(OCC)O/N=C(/C[C@H]1O[C@@H]2O[C@@]3(C)CC[C@H]4[C@H](C)CC[C@@H]([C@H]1C)[C@@]24OO3)[C@H]1O[C@@H]2O[C@@]3(C)CC[C@H]4[C@H](C)CC[C@@H]([C@H]1C)[C@@]24OO3`, the MST in [2] came out at 21.5 days. In [1], the Activity was >99.9%.
